The text below walks through data of publication PMC6380921 (Environmental science & technology, 2019).

One series has as its target T1, recombinant human CYP2A6 (Homo sapiens, UniProt P11509).
T1 sequence (P11509 1-494): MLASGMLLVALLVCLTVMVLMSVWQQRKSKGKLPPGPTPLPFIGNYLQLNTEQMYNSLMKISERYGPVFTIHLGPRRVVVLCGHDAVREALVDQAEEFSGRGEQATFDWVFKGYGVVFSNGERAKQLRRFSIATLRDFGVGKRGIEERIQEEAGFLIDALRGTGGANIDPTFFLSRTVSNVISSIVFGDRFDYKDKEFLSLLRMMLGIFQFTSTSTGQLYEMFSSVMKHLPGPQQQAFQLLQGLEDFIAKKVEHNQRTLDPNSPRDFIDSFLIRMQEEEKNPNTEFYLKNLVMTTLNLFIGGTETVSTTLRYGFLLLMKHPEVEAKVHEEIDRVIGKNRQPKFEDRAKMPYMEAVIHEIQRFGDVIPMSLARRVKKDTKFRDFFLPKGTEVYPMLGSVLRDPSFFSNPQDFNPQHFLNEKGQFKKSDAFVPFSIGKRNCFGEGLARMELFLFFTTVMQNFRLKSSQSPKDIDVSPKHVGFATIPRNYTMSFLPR
Kind of series: PCB biotransformation assay with recombinant human CYP2A6. The series is classed as in vitro ADME. As to conditions: for enantiomeric fraction (EF) of OH-PCB metabolite, CYP2A6: EF = Area E1/(Area E1 + Area E2), 50 μM PCB, 60 min, 37 °C, 10 pmol/mL P450; for metabolite as percent of ΣOH-PCBs of the parent PCB, CYP2A6: racemic PCB 50 µM, 10 pmol P450/mL, 37°C, mean ± SD; for ratio of 3–103: 5–95: 4–95: 4’−95 (relative to 4’−95 = 1), recombinant CYP2A6: PCB 95 incubation.

Series [1] concerns the target T2, recombinant human CYP2B6 (Homo sapiens, UniProt P20813).
T2 sequence (P20813 1-491): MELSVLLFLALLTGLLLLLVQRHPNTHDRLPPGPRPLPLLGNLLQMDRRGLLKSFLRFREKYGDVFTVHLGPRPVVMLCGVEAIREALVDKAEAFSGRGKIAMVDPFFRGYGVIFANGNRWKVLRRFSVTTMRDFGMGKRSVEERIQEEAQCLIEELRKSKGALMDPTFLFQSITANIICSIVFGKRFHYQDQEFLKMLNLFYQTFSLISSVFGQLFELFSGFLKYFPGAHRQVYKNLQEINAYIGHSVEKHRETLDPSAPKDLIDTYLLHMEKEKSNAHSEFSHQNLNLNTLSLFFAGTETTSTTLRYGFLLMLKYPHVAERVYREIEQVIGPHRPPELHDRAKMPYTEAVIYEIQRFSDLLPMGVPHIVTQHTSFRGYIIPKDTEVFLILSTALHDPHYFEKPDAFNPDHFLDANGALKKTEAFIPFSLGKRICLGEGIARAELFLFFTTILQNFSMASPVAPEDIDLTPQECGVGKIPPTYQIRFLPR
In words: PCB biotransformation assay with recombinant human CYP2B6. In kind it is in vitro ADME. As to conditions: for enantiomeric fraction (EF) of OH-PCB metabolite, CYP2B6: EF = Area E1/(Area E1 + Area E2), 50 μM PCB, 60 min, 37 °C, 10 pmol/mL P450; for metabolite as percent of ΣOH-PCBs of the parent PCB, CYP2B6: racemic PCB 50 µM, 10 pmol P450/mL, 37°C, mean ± SD.

Series [2] relates to human liver microsomes (HLMs). Particulars: cited from earlier work; for enantiomeric fraction (EF) of 5-hydroxylated metabolites, HLMs: metabolism studies with HLMs; for ratio of 3–103: 5–95: 4–95: 4’−95 (relative to 4’−95 = 1), HLMs: PCB 95 with HLMs; for enantiomeric fraction (EF) of 1,2-shift products, HLMs: incubations with HLMs.
For series [3], the target named is T3, recombinant human CYP3A4 (Homo sapiens, UniProt P08684). In words: PCB biotransformation assay with recombinant human CYP3A4. In kind it is in vitro ADME. As to conditions: racemic PCB 50 µM; 10 pmol P450/mL; 37°C. Summed up: (§1)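 Human P450 co-expressed with human CYP-reductase in E. coli, 10 pmol/mL, in 0.1 M phosphate pH 7.4 with 3 mM MgCl2 and NADPH-regenerating system (~1 mM NADPH final). After 5 min preincubation, racemic PCB added (50 µM final, DMSO ≤0.5% v/v); incubated up to 60 min at 37°C; stopped with ice-cold NaOH plus heating. OH-PCBs identified as methylated derivatives by high-resolution GC/TOF-MS in 60-min extracts. Control Bactosomes; triplicates.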
T3 sequence (P08684 whole entry): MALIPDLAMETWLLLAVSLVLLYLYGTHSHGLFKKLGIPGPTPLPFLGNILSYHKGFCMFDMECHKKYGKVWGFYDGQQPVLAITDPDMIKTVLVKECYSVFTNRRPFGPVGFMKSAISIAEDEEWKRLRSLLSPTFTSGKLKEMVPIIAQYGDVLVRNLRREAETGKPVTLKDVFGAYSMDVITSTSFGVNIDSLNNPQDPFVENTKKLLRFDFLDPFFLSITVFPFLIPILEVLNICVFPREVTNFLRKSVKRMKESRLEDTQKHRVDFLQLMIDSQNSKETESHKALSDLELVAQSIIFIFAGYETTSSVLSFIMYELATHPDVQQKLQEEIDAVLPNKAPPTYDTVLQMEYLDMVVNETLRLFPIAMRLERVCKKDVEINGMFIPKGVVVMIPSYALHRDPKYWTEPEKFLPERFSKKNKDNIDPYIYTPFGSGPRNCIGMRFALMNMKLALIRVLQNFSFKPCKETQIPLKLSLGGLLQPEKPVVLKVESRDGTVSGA

Series [4] addresses T4, recombinant human CYP1A2 (Homo sapiens, UniProt P05177).
T4 sequence (P05177 1-516): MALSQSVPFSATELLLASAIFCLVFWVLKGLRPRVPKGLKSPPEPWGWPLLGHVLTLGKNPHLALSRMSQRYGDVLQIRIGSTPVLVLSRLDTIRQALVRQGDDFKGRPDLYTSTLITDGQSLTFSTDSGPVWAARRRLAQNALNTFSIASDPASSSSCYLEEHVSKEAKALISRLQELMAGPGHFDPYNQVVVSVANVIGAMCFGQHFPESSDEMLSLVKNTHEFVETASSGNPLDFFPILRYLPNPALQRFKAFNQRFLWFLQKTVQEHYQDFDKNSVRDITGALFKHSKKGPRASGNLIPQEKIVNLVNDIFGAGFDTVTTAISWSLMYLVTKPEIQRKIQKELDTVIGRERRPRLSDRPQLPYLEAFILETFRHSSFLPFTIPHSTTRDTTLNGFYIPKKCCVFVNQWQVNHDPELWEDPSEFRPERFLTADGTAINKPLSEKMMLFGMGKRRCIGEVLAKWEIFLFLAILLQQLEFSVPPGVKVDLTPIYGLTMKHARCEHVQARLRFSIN
In words: PCB biotransformation assay with recombinant human CYP1A2. In kind it is in vitro ADME. Particulars: racemic PCB 50 µM; 10 pmol P450/mL; 37°C. A digest of the protocol: as §1

Series [5] deals with T3, recombinant human CYP3A4. Particulars: cited from earlier work.
Series [6] deals with T2, recombinant human CYP2B6. Particulars: cited from earlier work.
The next series addresses recombinant human CYP2E1 (Homo sapiens, UniProt P05181). Particulars: cited from earlier work.
The target in series [7] is T4, recombinant human CYP1A2. Particulars: cited from earlier work.

recombinant human CYP2E1, sequence (P05181 whole entry): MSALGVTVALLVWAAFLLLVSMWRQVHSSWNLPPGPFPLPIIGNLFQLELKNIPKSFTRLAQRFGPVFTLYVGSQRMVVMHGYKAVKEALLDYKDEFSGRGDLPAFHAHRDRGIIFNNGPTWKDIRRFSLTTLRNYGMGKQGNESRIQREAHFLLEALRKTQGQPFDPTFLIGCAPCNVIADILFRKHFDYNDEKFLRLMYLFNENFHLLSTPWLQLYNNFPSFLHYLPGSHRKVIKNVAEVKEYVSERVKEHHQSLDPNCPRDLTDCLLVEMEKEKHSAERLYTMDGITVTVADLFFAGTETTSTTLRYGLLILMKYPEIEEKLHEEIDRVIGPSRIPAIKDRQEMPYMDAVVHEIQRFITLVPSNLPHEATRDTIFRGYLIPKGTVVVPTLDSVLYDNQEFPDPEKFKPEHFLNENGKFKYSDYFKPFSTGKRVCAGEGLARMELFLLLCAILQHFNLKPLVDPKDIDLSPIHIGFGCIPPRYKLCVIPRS

For the molecule `Oc1cc(Cl)c(-c2ccc(Cl)cc2Cl)c(Cl)c1Cl` [4–91], the “enantiomeric fraction (EF) of OH-PCB metabolite, CYP2A6” value (from here on “enantiomeric fraction (EF) … CYP2A6”) at recombinant human CYP2A6 turned out to be 0.39. Also, the “enantiomeric fraction (EF) of OH-PCB metabolite, CYP2B6” value (shortened to “enantiomeric fraction (EF) … CYP2B6”) at recombinant human CYP2B6 [1] stood at 0.60.
In the case of `Oc1cc(Cl)c(Cl)c(-c2ccc(Cl)c(Cl)c2Cl)c1Cl` [5’−132], the “enantiomeric fraction (EF) of 5-hydroxylated metabolites, HLMs” value in [2] is given as 0.19. On recombinant human CYP2B6 [1], the “enantiomeric fraction (EF) … CYP2B6” value worked out at 0.32 and the “metabolite as percent of ΣOH-PCBs of the parent PCB, CYP2B6” value (“metabolite as percent … CYP2B6” below) is listed as 81 ± 7%.
For `Clc1ccc(-c2c(Cl)ccc(Cl)c2Cl)c(Cl)c1Cl` [PCB 132, 2,2’,3,3’,4,6’-hexachlorobiphenyl], the “OH-PCB metabolites detected in incubations with CYP3A4” value at recombinant human CYP3A4 [3] is “no metabolites were detected”. Moreover, the “OH-PCB metabolites detected in incubations with CYP1A2” value at recombinant human CYP1A2 [4] is “no metabolites were detected”.
Turning to `Oc1cc(Cl)c(-c2c(Cl)ccc(Cl)c2Cl)c(Cl)c1Cl` [4–136], on recombinant human CYP2A6, the “enantiomeric fraction (EF) … CYP2A6” value was determined as 0.10 and the “metabolite as percent of ΣOH-PCBs of the parent PCB, CYP2A6” value (“metabolite as percent … CYP2A6” below) was found to be 64 ± 2%.
Turning to `Clc1ccc(Cl)c(-c2c(Cl)ccc(Cl)c2Cl)c1` [PCB 95, 2,2’,3,5’,6-pentachlorobiphenyl], on recombinant human CYP3A4 [5], the “metabolism by recombinant CYP3A4, earlier studies” value was “did not metabolize”. Further, the “oxidation by CYP2B6, earlier studies” value on recombinant human CYP2B6 [6] was “did not observe any oxidation”. Besides, the “oxidation by CYP2E1, earlier studies” value on recombinant human CYP2E1 is “did not observe any oxidation”. Further, the “metabolism by recombinant CYP1A2, earlier studies” value at recombinant human CYP1A2 [7] is reported as “did not metabolize”. For the same molecule, the “OH-PCB metabolites detected in incubations with CYP3A4” value on recombinant human CYP3A4 [3] is given as “no metabolites were detected”. Further, the “OH-PCB metabolites detected in incubations with CYP1A2” value at recombinant human CYP1A2 [4] is recorded as “no metabolites were detected”.
As for `Oc1c(Cl)cc(Cl)c(-c2cc(Cl)ccc2Cl)c1Cl` [3–103], the “ratio of 3–103: 5–95: 4–95: 4’−95 (relative to 4’−95 = 1), HLMs” value in series [2] is 0.11. Further, at recombinant human CYP2A6, the “enantiomeric fraction (EF) … CYP2A6” value is recorded as 0.99 and the “ratio of 3–103: 5–95: 4–95: 4’−95 (relative to 4’−95 = 1), recombinant CYP2A6” value came to 0.11.
Take `Oc1cc(Cl)c(Cl)c(-c2ccc(Cl)cc2Cl)c1Cl` [5–91]: the “enantiomeric fraction (EF) of 5-hydroxylated metabolites, HLMs” value in series [2] is 0.47. Also, on recombinant human CYP2B6 [1], the “enantiomeric fraction (EF) … CYP2B6” value is recorded as 0.49 and the “metabolite as percent … CYP2B6” value was determined as 98.4 ± 0.1%.
For `Oc1c(Cl)cc(Cl)c(-c2ccc(Cl)c(Cl)c2Cl)c1Cl` [3’−140], the “enantiomeric fraction (EF) of 1,2-shift products, HLMs” value in series [2] was 0.84. Besides, the “metabolite as percent … CYP2A6” value at recombinant human CYP2A6 was found to be 67 ± 1%.
For `Oc1cc(Cl)c(Cl)c(-c2cc(Cl)ccc2Cl)c1Cl` [5–95], the “ratio of 3–103: 5–95: 4–95: 4’−95 (relative to 4’−95 = 1), HLMs” value in series [2] is reported as 0.06. Also, the “ratio of 3–103: 5–95: 4–95: 4’−95 (relative to 4’−95 = 1), recombinant CYP2A6” value at recombinant human CYP2A6 came to 0.04. On recombinant human CYP2B6 [1] (PCB 95 incubation), the “formation rate by CYP2B6, times lower compared to CYP2A6” value turned out to be 2 times.
For the molecule `Oc1cc(Cl)c(Cl)c(-c2c(Cl)ccc(Cl)c2Cl)c1Cl` [5–136], in series [2] (PCB 136 with HLMs), the “ratio of 5–136: 4–136 (4–136 = 1), HLMs” value is 0.39 and the “ratio of 5–136: 4–136 (4–136 = 1), HLMs, earlier study” value is on record as 1.3. For the same molecule, the “enantiomeric fraction (EF) of 5-hydroxylated metabolites, HLMs” value in [2] is listed as 0.31. In addition, the “ratio of 5–136: 4–136 (4–136 = 1) formed with CYP2A6” value on recombinant human CYP2A6 (PCB 136 incubation) is recorded as 0.3. Moreover, at recombinant human CYP2B6 [1], the “enantiomeric fraction (EF) … CYP2B6” value is given as 0.50 and the “metabolite as percent … CYP2B6” value is given as 94 ± 0.3%.
On to `Clc1ccc(Cl)c(-c2cc(Cl)ccc2Cl)c1` [PCB 52, 2,2’,5,5’-tetrachlorobiphenyl], for which, on recombinant human CYP3A4 [5], the “metabolism by recombinant CYP3A4, earlier studies” value is recorded as “did not metabolize”. In addition, the “oxidation by CYP2B6, earlier studies” value on recombinant human CYP2B6 [6] is recorded as “did not observe any oxidation”. Moreover, the “oxidation by CYP2E1, earlier studies” value on recombinant human CYP2E1 is reported as “did not observe any oxidation”. In addition, the “metabolism by recombinant CYP1A2, earlier studies” value on recombinant human CYP1A2 [7] was “did not metabolize”.
For `Clc1ccc(Cl)c(-c2c(Cl)ccc(Cl)c2Cl)c1Cl` [PCB 136, 2,2’,3,3’,6,6’-hexachlorobiphenyl], the “OH-PCB metabolites detected in incubations with CYP3A4” value at recombinant human CYP3A4 [3] is reported as “no metabolites were detected”. In addition, the “OH-PCB metabolites detected in incubations with CYP1A2” value at recombinant human CYP1A2 [4] is “no metabolites were detected”.
For the molecule `Clc1ccc(-c2c(Cl)ccc(Cl)c2Cl)c(Cl)c1` [PCB 91, 2,2’,3,4’,6-pentachlorobiphenyl], the “OH-PCB metabolites detected in incubations with CYP3A4” value at recombinant human CYP3A4 [3] is on record as “no metabolites were detected”. Besides, the “OH-PCB metabolites detected in incubations with CYP1A2” value at recombinant human CYP1A2 [4] is “no metabolites were detected”.
On to `Oc1c(Cl)cc(Cl)c(-c2ccc(Cl)cc2Cl)c1Cl` [3–100], for which, in series [2], the “enantiomeric fraction (EF) of 1,2-shift products, HLMs” value is given as 0.85. At recombinant human CYP2A6, the “enantiomeric fraction (EF) … CYP2A6” value is 0.92 and the “metabolite as percent … CYP2A6” value stood at 81 ± 2%.
